These results are taken from PMC4607565 (Bioorganic & medicinal chemistry letters, 2015).

The target in test [1] is T1, TG2 (Homo sapiens, UniProt P21980).
T1 sequence (P21980 1-687): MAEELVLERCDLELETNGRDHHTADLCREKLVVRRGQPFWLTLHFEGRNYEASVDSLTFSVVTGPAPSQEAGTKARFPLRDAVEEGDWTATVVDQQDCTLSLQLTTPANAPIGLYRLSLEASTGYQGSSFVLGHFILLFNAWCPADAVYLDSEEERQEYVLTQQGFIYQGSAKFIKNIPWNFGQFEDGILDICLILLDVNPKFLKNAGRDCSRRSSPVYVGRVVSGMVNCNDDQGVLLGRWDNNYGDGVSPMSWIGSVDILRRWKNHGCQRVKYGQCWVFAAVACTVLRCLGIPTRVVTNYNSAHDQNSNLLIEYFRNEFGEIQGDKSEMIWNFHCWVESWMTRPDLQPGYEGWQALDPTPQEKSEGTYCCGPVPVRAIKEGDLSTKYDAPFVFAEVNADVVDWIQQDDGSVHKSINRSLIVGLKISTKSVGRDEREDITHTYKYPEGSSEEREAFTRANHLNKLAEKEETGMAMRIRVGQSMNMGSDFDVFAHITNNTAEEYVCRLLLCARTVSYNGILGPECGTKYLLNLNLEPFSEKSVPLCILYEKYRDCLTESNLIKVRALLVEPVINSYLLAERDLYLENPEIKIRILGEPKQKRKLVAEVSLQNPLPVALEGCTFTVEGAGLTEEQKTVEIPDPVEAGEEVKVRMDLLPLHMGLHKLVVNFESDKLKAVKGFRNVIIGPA
Conditions: active site-directed irreversible inhibitor; cited from earlier work.

For test [2], the target named is T2, TG2 S2A mutant (E396Q/N398S/D400N) (Homo sapiens, UniProt P21980, D400N/E396Q/N398S).
T2 sequence (P21980 1-687 E396Q/N398S/D400N): T1 sequence (P21980 1-687) with E396Q, N398S, D400N
In words: deamidation activity of S2A mutant. In kind it is biochemical. Conditions: [TG2] = 2.5 μM; [Ca2+] = 5 mM.

The target in test [3] is T3, R580A mutant of human TG2 (Homo sapiens, UniProt P21980, R580A).
T3 sequence (P21980 1-687 R580A): T1 sequence (P21980 1-687) with R580A
The experiment in a line: deamidation activity of R580A mutant. In kind it is biochemical. Conditions: [TG2] = 0.5 μM, [Ca2+] = 3 mM. In short, it runs like this:
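Deamidation by wild-type and R580A TG2 was measured side by side with test compound and the GTP analog GMP-PNP, at 0.5 μM enzyme and 3 mM Ca2+.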

For test [4], the system named is extracellular TG2 in WI-38 fibroblasts. In words: 5-BP incorporation into extracellular matrix proteins of WI-38 fibroblasts. In kind it is cell-based. In short, it runs like this:
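WI-38 fibroblasts were grown to confluence, then pre-incubated with vehicle (1% DMSO) or test compound for 30 min. Cells were then given 200 μM 5-(biotinamido)pentylamine for 3 h, fixed and stained. Transamidation was scored as 5-BP incorporated into extracellular matrix proteins, imaged at 5 fields sampled across each well.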

Test [5] has as its target T4, human TG2 (V224 variant) (Homo sapiens, UniProt P21980).
T4 sequence (P21980 1-687): T1 sequence (P21980 1-687)
In words: coupled GDH assay of TG2 deamidation of Cbz-Gln-Gly. In kind it is biochemical. The following applies: for mode of inhibition / activation: V224 TG2.

In test [6] the target is T1, TG2. In words: microtiter plate transamidation assay. In kind it is biochemical. In short, it runs like this: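 In a microtiter plate format, TG2 incorporated 5-BP into immobilized N,N-dimethylcasein. The incorporated biotin was quantified with streptavidin. Ca2+ was held at the sub-saturating level of 0.6 mM, and the test compound was assayed with or without the stable GTP analog GMP-PNP.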

For test [7], the target named is T5, TG2 S2B mutant (E447Q/E451Q/E452Q/E454Q) (Homo sapiens, UniProt P21980, E447Q/E451Q/E452Q/E454Q).
T5 sequence (P21980 1-687 E447Q/E451Q/E452Q/E454Q): T1 sequence (P21980 1-687) with E447Q, E451Q, E452Q, E454Q
The experiment in a line: deamidation activity of S2B mutant. It counts as biochemical. The following applies: [TG2] = 2.5 μM; [Ca2+] = 5 mM.

The target of test [8] is T6, truncated form of human TG2 (1-466) (Homo sapiens, UniProt P21980).
T6 sequence (P21980 1-466): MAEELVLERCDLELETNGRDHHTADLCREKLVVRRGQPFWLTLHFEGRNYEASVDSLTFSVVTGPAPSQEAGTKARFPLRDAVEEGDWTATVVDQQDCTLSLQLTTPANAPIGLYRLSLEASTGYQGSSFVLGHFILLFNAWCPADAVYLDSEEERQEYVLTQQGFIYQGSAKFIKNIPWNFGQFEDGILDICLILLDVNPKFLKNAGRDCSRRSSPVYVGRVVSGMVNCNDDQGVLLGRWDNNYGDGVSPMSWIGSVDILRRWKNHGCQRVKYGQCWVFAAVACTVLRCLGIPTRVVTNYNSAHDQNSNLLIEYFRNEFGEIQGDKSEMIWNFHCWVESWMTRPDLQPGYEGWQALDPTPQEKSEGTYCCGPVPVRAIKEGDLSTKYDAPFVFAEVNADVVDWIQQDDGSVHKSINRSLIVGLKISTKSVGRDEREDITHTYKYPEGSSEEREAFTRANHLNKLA
In words: deamidation activity of truncated TG2. In kind it is biochemical. Conditions: [TG2] = 0.5 μM; [Ca2+] = 5 mM. In short, it runs like this: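 The truncated TG2 (residues 1-466) lacks both C-terminal beta-barrel domains and was expressed and purified. It was tested against wild-type TG2 in the deamidation assay at 0.5 μM enzyme and 5 mM Ca2+. Activity was normalized to each protein's own maximum, since kcat and KM differ between the two proteins.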

Test [9] concerns the target T1, TG2. In words: native PAGE analysis of open versus closed states.
Test [10] deals with T3, R580A mutant of human TG2. The following applies: cited from earlier work.
In test [11] the target is TG2. Conditions: cited from earlier work.

Residue numbers refer to the chain shown, from its start. pKd: −log10 of the molar value. “Also recorded” adds a separate entry of the source. Like-named read-outs stand apart in the source and are kept apart here.

Take Ac-P(DON)LPF-NH2: the “effect on TG2 conformation” value in test [1] is listed as “locks TG2 in the open state”.

`COc1ccccc1C(=O)/C=C1/C(=O)Nc2cccc(Cl)c21` [CK-IV-55]: the “inhibitory effect on S2A mutant compared with wild-type” value in test [2] is recorded as “comparable inhibitory effect”. In addition, in test [3] (R580A mutant), the “agonistic effect in the presence of GMP-PNP” value is listed as “evident”. For the same compound, the “inhibitory potency in R580A mutant versus wild-type” value in [3] is “unaltered”. The “extracellular TG2 activity (5-BP incorporation)” value in [4] (1 μM compound, 200 μM 5-BP, 3 h) is “activation of extracellular TG2”; in [4] (10 μM compound, 3 h) it was “TG2 activity was suppressed compared to the 1 μM case”. The “mode of inhibition / activation” value in test [5] (Lineweaver-Burk analysis) was “non-competitive inhibitor”. Further, the “extent of inhibition of wild-type TG2” value in [5] ([TG2] = 0.5 μM, [Ca2+] = 5 mM) is reported as “partial inhibitory character”. The “effect on TG2 catalytic activity at sub-saturating Ca2+” value in test [5] (sub-saturating Ca2+, 0.5-0.7 mM (legend of Figure 4A: 0.5-0.8 mM)) was “weak but reproducible agonism; also recorded: activated TG2”. For the same compound, the “effect on transamidating activity of TG2” value in test [6] (0.6 mM Ca2+ alone) is given as “agonism was not observed”. Also, in test [6] (0.6 mM Ca2+ and 100 μM GMP-PNP), the “effect on transamidation activity of TG2” value is given as “markedly enhanced”. The “effect on activity of S2B mutant” value in [7] is listed as “no effect”. The “extent of inhibition of TG2 (1-466)” value in [8] is recorded as “total antagonist”. For the same compound, the “influence on relative distribution of open versus closed states of TG2” value in test [9] is listed as “did not have a measurable influence”.

Take `Nc1nc2c(ncn2[C@@H]2O[C@H](COP(=O)(O)OP(=O)(O)NP(=O)(O)O)[C@@H](O)[C@H]2O)c(=O)[nH]1` [GMP-PNP, reference compound]: the “mode of inhibition / activation” value in test [5] (Lineweaver-Burk analysis) is “competitive inhibitor”. Moreover, the “inhibition of R580A mutant” value in test [10] is listed as “attenuated”.

The pKd is the Kd on a negative log10 scale, so that one unit is a factor of ten. `[Ca+2]` [Ca^2+, reference compound]: the pKd in test [11] (read-out: Kd, high-affinity Ca2+ binding site, one site (S1)) is approximately 6.00; in test [11] (read-out: Kd, lower-affinity Ca2+ binding sites, five sites), approximately 3.00. Further, in [5] (Lineweaver-Burk analysis), the “mode of inhibition / activation” value is on record as “competitive activator”. For the same compound, the “Ka, activation of V224 TG2” value in test [5] (Lineweaver-Burk analysis, [TG2] = 0.5 μM) was 0.6 ± 0.3 mM.

As for `O=C1Nc2cccc(Cl)c2/C1=C\C(=O)c1ccc(Cl)cc1` [CK-IV-67], in [4] (concentrations not given (data not shown)), the “extracellular TG2 activity (5-BP incorporation)” value is “higher absolute concentrations of the latter inhibitor were required to see elevated 5-BP incorporation”.
